Source: paper PMC8154016 (ACS Omega, 2021)

Tests used:
[1] = test system: A549 (lung) cancer cell line; experiment: MTT assay, cell viability and IC50, A549; assay type: cell-based; details: Homo sapiens; for viability: A549, 48 h, read-out: Cell viability (%) A549 (lung), 100 μg/μL concentration of compound, 48 h, MTT, mean ± SD in triplicate
Procedure, shortened: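 A549 human lung cancer cells were grown in DMEM with 10% FBS and 1% penicillin–streptomycin at 37 °C in humidified 5% CO2. Cells were seeded in 96-well plates and exposed for 48 h to serial dilutions of the test compound in DMSO (<1% final). MTT (5 mg/mL solution as added) was applied for 240 min at 37 °C. Formazan was dissolved in DMSO and A490 read for % viability. Triplicate; mean ± SD.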

[2] = test system: MCF-7 (breast) cancer cell line; experiment: MTT assay, cell viability, MCF-7; assay type: cell-based; details: Homo sapiens, MCF7, 48 h, read-out: Cell viability (%) MCF-7 (breast), 100 μg/μL concentration of compound, 48 h, MTT, mean ± SD in triplicate
Procedure, shortened: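 Human MCF-7 breast cancer cells grown in DMEM with 10% FBS and 1% penicillin–streptomycin at 37 °C, 5% CO2, humidified. Test compound in DMSO (under 1% final) added at various dilutions for 48 h. MTT (5 mg/mL stock) then added for 240 min at 37 °C. Formazan dissolved in DMSO and absorbance read at 490 nm. Percent viability calculated; triplicate, mean ± SD.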

IC50 ([1]; A549, read-out: IC50 (μM) A549 (lung)) [µM]	SMILES	viability [1] [%]	viability [2] [%]
–	Cc1ccc(NC(=O)CSc2nnc(Cn3cnc4c3c(=O)n(C)c(=O)n4C)n2-c2ccccc2)c(C)c1 [Compound 11c, 2-(5-((1,3-Dimethyl-2,6-dioxo-2,3-dihydro-1H-purin-7(6H)-yl)methyl)-4-phenyl-4H-1,2,4-triazol-3-ylthio)-N-(2,4-dimethylphenyl)acetamide]	26.1 ± 1.86	38.7 ± 2.07
–	Cn1c(=O)c2c(ncn2Cc2nnc(SCC(=O)Nc3ccc(Cl)cc3Cl)n2-c2ccccc2)n(C)c1=O [Compound 11b, N-(2,4-Dichlorophenyl)-2-(5-((1,3-dimethyl-2,6-dioxo-2,3-dihydro-1H-purin-7(6H)-yl)methyl)-4-phenyl-4H-1,2,4-triazol-3-ylthio)acetamide]	52.6 ± 5.07	69.4 ± 7.05
–	Cn1c(=O)c2c(ncn2Cc2nnc(SCC(=O)Nc3ccccc3F)n2-c2ccccc2)n(C)c1=O [Compound 11j, 2-(5-((1,3-Dimethyl-2,6-dioxo-2,3-dihydro-1H-purin-7(6H)-yl)methyl)-4-phenyl-4H-1,2,4-triazol-3-ylthio)-N-(2-fluorophenyl)acetamide]	67.5 ± 4.27	63.7 ± 3.54
–	Cn1c(=O)c2c(ncn2CC(=O)O)n(C)c1=O [Acefylline, Theophylline-7-acetic acid, reference compound]	–	86.3 ± 11.8
1.25 ± 1.6	Cc1ccc(NC(=O)CSc2nnc(Cn3cnc4c3c(=O)n(C)c(=O)n4C)n2-c2ccccc2)cc1 [Compound 11g, 2-(5-((1,3-Dimethyl-2,6-dioxo-2,3-dihydro-1H-purin-7(6H)-yl)methyl)-4-phenyl-4H-1,2,4-triazol-3-ylthio)-N-p-tolylacetamide]	21.7 ± 1.6	31.8 ± 3.16
–	Cc1ccc(NC(=O)CSc2nnc(Cn3cnc4c3c(=O)n(C)c(=O)n4C)n2-c2ccccc2)cc1C [Compound 11h, 2-(5-((1,3-Dimethyl-2,6-dioxo-2,3-dihydro-1H-purin-7(6H)-yl)methyl)-4-phenyl-4H-1,2,4-triazol-3-ylthio)-N-(3,4-dimethylphenyl)acetamide]	55.4 ± 4.6	33.2 ± 2.77
–	Cn1c(=O)c2c(ncn2Cc2nnc(SCC(=O)Nc3ccccc3)n2-c2ccccc2)n(C)c1=O [Compound 11a, 2-(5-((1,3-Dimethyl-2,6-dioxo-2,3-dihydro-1H-purin-7(6H)-yl)methyl)-4-phenyl-4H-1,2,4-triazol-3-ylthio)-N-phenylacetamide]	59.6 ± 1.36	34.7 ± 2.49
–	Cn1c(=O)c2c(ncn2Cc2nnc(SCC(=O)Nc3ccc(Cl)c(Cl)c3)n2-c2ccccc2)n(C)c1=O [Compound 11d, N-(3,4-Dichlorophenyl)-2-(5-((1,3-dimethyl-2,6-dioxo-2,3-dihydro-1H-purin-7(6H)-yl)methyl)-4-phenyl-4H-1,2,4-triazol-3-ylthio)acetamide]	46.2 ± 1.42	38.1 ± 4.04
–	Cn1c(=O)c2c(ncn2Cc2nnc(SCC(=O)Nc3ccccc3Cl)n2-c2ccccc2)n(C)c1=O [Compound 11f, N-(2-Chlorophenyl)-2-(5-((1,3-dimethyl-2,6-dioxo-2,3-dihydro-1H-purin-7(6H)-yl)methyl)-4-phenyl-4H-1,2,4-triazol-3-ylthio)acetamide]	55.4 ± 4.11	72.8 ± 6.35
–	Cn1c(=O)c2c(ncn2Cc2nnc(SCC(=O)Nc3ccc(F)cc3)n2-c2ccccc2)n(C)c1=O [Compound 11e, 2-(5-((1,3-Dimethyl-2,6-dioxo-2,3-dihydro-1H-purin-7(6H)-yl)methyl)-4-phenyl-4H-1,2,4-triazol-3-ylthio)-N-(4-fluorophenyl)acetamide]	52.1 ± 3.66	54.8 ± 4.88
